The list shows a part of the results. Active and inactive are the calls of the source.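 The calls were made as follows: active = mean inhibition over triplicates exceeds the hit threshold derived for the earlier primary screening run (cut at about 25% in these data); inactive = the rest.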
Target: Arf-GAP with SH3 domain, ANK repeat and PH domain-containing protein 1 (Homo sapiens) (UniProt Q9ULH1)
Test: ASAP1 GAP activity inhibitors, confirmation, biochemical, fluorescence polarization, human, triplicate (AID 624431)
Conditions: ASAP1-stimulated Arf1 GTPase, GDP fluorescence polarization; at 16.5 µM; active compounds read high
Outline: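 System: ASAP1 GAP domain protein (residues 325-724) / Medium: HEPES, pH 7.5 / Also added: Arf1 Δ17-GTP substrate / Dosing: single dose, 16.5 µM final test compound / Incubation: 20-min ASAP1–compound and 120-min Arf1-GTP steps at 25 °C, 60-min tracer / Technique: FP readout via GDP Alexa 633 tracer displacement from antibody / Read-out: % inhibition vs no-ASAP1 controls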

Sequence of Arf-GAP with SH3 domain, ANK repeat and PH domain-containing protein 1 (Homo sapiens) (Q9ULH1 325-724 limits assumed): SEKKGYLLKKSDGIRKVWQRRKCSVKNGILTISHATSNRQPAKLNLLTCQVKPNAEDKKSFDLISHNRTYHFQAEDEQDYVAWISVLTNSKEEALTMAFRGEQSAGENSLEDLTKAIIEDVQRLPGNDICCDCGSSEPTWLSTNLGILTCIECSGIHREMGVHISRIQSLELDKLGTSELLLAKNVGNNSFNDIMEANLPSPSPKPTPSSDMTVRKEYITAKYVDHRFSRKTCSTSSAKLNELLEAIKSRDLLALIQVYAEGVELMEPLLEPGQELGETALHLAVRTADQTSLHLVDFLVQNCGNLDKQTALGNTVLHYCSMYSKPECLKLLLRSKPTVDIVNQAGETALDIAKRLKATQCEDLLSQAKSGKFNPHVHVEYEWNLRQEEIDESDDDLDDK

inhibition, active:
COc1ccc(-n2nnnc2SCC(=O)c2ccc(OC)c(OC)c2)cc1 30.7%, N#Cc1cc([N+](=O)[O-])ccc1Oc1cccc(/C=N/NC(=O)c2ccc(Cl)cc2)c1 31.5%, CC(=O)Nc1cc(-c2ccc(N3CCN(C)CC3)cc2)cn2c(-c3cccc(C(=O)N(C)C)c3)cnc12 69.3%, CC(=O)c1cccc(-c2cnc3c(NC=O)cc(-c4ccc(N5CCN(C)CC5)cc4)cn23)c1 77.7%, c1ccc(-c2cc(-c3nnc4sc(-c5ccccn5)nn34)[nH]n2)cc1 33%, COc1cc(/C=N/Nc2nn3cnnc3c3ccccc23)cc(OC)c1OC 39%, Cc1ccc2nc(SCC(=O)N3CC(C)OC(C)C3)nc(=O)n2c1 (stereo not given) 54.1%, OCCNc1nc(Nc2ccc(Cl)c(Cl)c2)nc2ccccc12 26.6%, CCN(CC)c1ccc2cc(C(N)=O)/c(=N\NC(=O)c3ccncc3)oc2c1 87.2%, CCN1CCN(CCNC(=O)c2ccc3c(c2)NC(=O)/C(=C\c2ccc(OC)c(OC)c2)S3)CC1 94%

inhibition, inactive:
COc1ccc(C(CNC(=O)c2cccc(S(=O)(=O)Nc3ccccc3Cl)c2)N2CCOCC2)cc1 (stereo not given) 16.6%, C=CCNc1nc(N)c(C(=C(C#N)C#N)c2ccccc2)s1 13.1%, CC(=O)N(C1=C(Cl)C(=O)c2ccccc2C1=O)c1ccc(C(=O)O)cc1 22.3%, CCOC(=O)c1ccc(Nc2cc3ccccc3c(=O)[nH]2)cc1 9.9%, O=C(NC1=CC(=O)c2ccccc2C1=O)c1ccccc1 13.6%
